One block for each molecule: values may come before it.
Tests used:
[1] = tested on: PI3Kα, PI3Kβ, PI3Kγ, PI3Kδ; conditions: compared to ZSTK474; cited from earlier work
PI3Kβ = PI3Kβ (Homo sapiens, UniProt P42338); test: PI3Kβ lipid kinase inhibition, Adapta TR-FRET assay; type: biochemical; conditions: in comparison to ZSTK474
PI3Kγ = PI3Kγ (Homo sapiens, UniProt P48736); test: PI3Kγ lipid kinase inhibition, Adapta TR-FRET assay; type: biochemical; conditions: in comparison to ZSTK474
PI3Kδ = PI3Kδ (Homo sapiens, UniProt O00329); test: PI3Kδ lipid kinase inhibition, Adapta TR-FRET assay; type: biochemical; conditions: in comparison to ZSTK474
Sequence of PI3Kδ (O00329 whole entry, canonical isoform): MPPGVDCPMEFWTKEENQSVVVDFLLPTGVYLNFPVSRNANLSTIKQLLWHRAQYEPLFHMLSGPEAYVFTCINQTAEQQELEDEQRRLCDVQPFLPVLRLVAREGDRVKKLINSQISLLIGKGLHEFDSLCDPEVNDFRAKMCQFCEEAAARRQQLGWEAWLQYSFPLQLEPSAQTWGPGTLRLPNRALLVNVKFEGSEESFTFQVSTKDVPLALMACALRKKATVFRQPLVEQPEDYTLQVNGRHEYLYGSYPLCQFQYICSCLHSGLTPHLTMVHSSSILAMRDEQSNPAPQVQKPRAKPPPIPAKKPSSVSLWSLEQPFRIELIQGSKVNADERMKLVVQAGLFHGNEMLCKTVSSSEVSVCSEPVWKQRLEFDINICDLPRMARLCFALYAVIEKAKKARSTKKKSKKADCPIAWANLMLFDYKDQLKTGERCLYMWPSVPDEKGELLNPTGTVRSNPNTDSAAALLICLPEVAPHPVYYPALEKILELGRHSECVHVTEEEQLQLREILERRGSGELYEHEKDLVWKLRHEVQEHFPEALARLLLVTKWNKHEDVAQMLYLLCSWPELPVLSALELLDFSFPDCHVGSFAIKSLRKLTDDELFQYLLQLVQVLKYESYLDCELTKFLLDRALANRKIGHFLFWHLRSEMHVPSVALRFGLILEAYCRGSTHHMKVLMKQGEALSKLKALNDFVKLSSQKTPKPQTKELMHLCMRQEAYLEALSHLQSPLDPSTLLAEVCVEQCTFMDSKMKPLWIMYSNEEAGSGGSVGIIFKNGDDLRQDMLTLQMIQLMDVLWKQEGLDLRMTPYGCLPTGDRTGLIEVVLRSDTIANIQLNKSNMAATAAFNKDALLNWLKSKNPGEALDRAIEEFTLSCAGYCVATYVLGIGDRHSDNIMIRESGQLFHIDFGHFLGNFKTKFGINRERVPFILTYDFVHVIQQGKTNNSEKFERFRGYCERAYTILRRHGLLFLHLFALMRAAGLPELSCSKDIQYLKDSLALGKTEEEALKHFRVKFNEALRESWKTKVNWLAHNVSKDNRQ
Sequence of PI3Kδ (P27986 whole entry partner, canonical isoform): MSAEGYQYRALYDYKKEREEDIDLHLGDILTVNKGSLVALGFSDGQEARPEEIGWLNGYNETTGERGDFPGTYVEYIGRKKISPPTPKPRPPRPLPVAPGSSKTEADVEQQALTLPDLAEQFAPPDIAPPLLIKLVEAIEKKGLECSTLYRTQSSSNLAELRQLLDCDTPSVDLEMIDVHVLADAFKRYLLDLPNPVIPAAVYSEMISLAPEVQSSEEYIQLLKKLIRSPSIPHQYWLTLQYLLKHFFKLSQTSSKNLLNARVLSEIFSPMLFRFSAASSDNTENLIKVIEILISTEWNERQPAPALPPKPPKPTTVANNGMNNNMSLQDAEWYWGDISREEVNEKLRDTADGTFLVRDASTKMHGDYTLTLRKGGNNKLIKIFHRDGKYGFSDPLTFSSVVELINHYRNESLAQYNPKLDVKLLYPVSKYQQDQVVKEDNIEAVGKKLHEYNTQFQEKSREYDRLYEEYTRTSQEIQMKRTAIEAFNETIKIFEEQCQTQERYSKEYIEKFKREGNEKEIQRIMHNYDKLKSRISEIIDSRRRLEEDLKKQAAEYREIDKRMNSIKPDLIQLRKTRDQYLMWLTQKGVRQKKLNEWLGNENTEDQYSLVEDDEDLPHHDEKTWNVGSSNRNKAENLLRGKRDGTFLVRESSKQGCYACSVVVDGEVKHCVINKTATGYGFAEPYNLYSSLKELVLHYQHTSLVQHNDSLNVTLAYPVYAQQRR

[2] = tested on: PI3Kα, PI3Kβ, PI3Kγ, PI3Kδ; test: PI3K isoform inhibition, statements spanning several isoforms; type: biochemical, human; conditions: compared to 6b
How it was run: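 Purified human PI3Kα, β, γ and δ enzymes tested in a fluorescence-based Adapta TR-FRET lipid kinase assay, run as a contract service. Inhibitor range 0.1 nM – 10 μM. Data are the average of three experiments, each in duplicate, as mean ± SEM.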

[3] = tested on: A375 melanoma, D54 glioblastoma and SET-2 leukemia tumor cell lines; test: CellTiter-Fluor cell viability assay; type: cell-based; conditions: Homo sapiens, 72 h, read-out: anti-proliferative activity IC50
How it was run: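 Human A375, D54 (DMEM or RPMI, 10% FBS) and SET-2 (20% FBS) cells at 37 °C, 5% CO2; 500–1,000 cells/well seeded and left 24 h, then test compound added at 0.1–20 μM final for 72 h. Read by CellTiter-Fluor fluorescence, with a reference PI3K inhibitor as positive control. Three experiments in duplicate wells; IC50 from curve fit, mean ± SEM.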

[4] = tested on: phosphorylation of ERK1/2 (T202/Y204); test: Western blot quantification of pERK1/2 in tumor-derived cell lines; type: cell-based; conditions: Homo sapiens, 0.5 h, read-out: inhibition of pERK phosphorylation
How it was run: (§1)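 A375 and D54 cells (DMEM, 10% FBS) and SET-2 cells (RPMI, 20% FBS) treated 30 min with 10 μM test compound. PDGF 50 ng/ml added for A375 and D54 only. Cells lysed 20 min on ice in RIPA with protease/phosphatase inhibitors, then SDS-PAGE/PVDF blots probed for pAKT S473, pERK1/2 T202/Y204, total AKT and total ERK1/2, with chemiluminescent detection. Background-subtracted phospho densities normalised to total protein, relative to control. Three experiments; mean ± SEM.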

[5] = tested on: phosphorylation of AKT (S473); test: Western blot quantification of pAKT in tumor-derived cell lines; type: cell-based; conditions: Homo sapiens, 0.5 h, read-out: inhibition of pAKT phosphorylation
How it was run: as §1

[6] = In vivo tissue levels and metabolic profile by LC-MS/MS; design: species or system mouse; conditions: mice, oral 325 mg/kg, approximately 4 h
How it was run: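 Mice (n=4 per compound) dosed orally at 325 mg/kg; blood, spleen and bone marrow taken about 4 h later. Tissue extracted by shaking or bead homogenisation and spun at 10,000 × g. Analysed by C18 UPLC (0.1% formic acid water/acetonitrile, 0.6 mL/min) with MRM LC-MS/MS. Internal-standard calibration used 1/X weighting over 0.02–160 ng/mL. Synthesized metabolite standards confirmed identities; levels given as ng/g.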

JAK2V617F MF mouse model = test: Therapy study in JAK2V617F myelofibrosis mouse model; type: in vivo; conditions: 325 mg/kg daily p.o., 4 days
How it was run: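 JAK2V617F fl/− × Mx1-Cre donor bone marrow mixed with WT C57BL/6 marrow (1:9, WT:mutant). Five million cells transplanted into lethally irradiated C57BL/6 females, with polyI:C given twice 2 weeks after transplant. Spleen volume by 7T MRI (2D multi-slice FLASH, TR/TE 600/8 ms, 40 slices of 0.4 mm) at days 0 and 4, summing pixel areas × slice thickness. Spleens weighed after 5 days of treatment. n=5 vehicle, n=4 treated; mean ± s.d.; Welch's t-test.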

[7] = tested on: phosphorylated ERK1/2 and AKT in spleens of JAK2V617F MF mice; test: pAKT and pERK1/2 in spleens of treated MF mice; type: in vivo, mouse; conditions: 325 mg/kg daily p.o., 5 days, vs vehicle
How it was run: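 JAK2V617F myelofibrosis mice received test compound orally for 5 days, and spleens were taken after sacrifice. For blots, tissue was homogenised in RIPA and 30 μg protein (by BCA) run by SDS-PAGE. Blots were probed for pERK1/2 and pAKT with β-actin as loading control, 2 animals per group. Flow cytometry: isolated cells stained intracellularly with APC anti-pERK1/2 (pT202/pY204) and anti-pAKT (pS473); mean fluorescence intensity reported.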

Sequence of PI3Kβ (P42338 whole entry): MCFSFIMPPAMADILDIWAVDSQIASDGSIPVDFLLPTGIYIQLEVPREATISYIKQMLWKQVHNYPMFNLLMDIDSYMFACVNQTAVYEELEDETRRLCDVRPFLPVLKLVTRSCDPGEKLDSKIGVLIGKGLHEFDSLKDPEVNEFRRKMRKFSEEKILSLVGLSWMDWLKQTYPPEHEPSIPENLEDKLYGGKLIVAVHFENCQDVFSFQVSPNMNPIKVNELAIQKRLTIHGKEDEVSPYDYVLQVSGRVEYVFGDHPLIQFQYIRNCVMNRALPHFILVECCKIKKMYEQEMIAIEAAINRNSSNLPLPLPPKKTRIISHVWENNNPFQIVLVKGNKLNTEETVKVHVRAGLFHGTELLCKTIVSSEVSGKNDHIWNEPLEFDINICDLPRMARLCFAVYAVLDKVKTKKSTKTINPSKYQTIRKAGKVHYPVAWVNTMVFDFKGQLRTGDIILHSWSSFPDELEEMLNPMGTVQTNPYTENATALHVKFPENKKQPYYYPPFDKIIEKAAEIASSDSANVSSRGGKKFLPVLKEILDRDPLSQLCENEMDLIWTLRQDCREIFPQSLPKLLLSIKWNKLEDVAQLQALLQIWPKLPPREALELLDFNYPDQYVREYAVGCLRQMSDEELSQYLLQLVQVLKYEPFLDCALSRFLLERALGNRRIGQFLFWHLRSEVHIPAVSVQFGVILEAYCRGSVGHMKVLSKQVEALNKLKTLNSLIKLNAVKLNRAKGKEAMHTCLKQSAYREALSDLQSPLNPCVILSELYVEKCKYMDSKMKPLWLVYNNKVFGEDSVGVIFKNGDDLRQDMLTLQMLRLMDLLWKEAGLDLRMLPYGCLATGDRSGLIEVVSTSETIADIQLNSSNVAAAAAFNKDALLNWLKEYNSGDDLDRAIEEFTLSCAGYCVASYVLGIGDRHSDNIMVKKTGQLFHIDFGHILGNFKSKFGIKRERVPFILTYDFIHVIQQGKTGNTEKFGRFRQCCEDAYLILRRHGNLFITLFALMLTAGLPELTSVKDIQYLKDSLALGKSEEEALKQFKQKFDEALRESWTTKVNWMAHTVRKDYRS
Sequence of PI3Kβ (P27986 whole entry partner): as the sequence (P27986 whole entry partner, canonical isoform) above
Sequence of PI3Kγ (P48736 whole entry): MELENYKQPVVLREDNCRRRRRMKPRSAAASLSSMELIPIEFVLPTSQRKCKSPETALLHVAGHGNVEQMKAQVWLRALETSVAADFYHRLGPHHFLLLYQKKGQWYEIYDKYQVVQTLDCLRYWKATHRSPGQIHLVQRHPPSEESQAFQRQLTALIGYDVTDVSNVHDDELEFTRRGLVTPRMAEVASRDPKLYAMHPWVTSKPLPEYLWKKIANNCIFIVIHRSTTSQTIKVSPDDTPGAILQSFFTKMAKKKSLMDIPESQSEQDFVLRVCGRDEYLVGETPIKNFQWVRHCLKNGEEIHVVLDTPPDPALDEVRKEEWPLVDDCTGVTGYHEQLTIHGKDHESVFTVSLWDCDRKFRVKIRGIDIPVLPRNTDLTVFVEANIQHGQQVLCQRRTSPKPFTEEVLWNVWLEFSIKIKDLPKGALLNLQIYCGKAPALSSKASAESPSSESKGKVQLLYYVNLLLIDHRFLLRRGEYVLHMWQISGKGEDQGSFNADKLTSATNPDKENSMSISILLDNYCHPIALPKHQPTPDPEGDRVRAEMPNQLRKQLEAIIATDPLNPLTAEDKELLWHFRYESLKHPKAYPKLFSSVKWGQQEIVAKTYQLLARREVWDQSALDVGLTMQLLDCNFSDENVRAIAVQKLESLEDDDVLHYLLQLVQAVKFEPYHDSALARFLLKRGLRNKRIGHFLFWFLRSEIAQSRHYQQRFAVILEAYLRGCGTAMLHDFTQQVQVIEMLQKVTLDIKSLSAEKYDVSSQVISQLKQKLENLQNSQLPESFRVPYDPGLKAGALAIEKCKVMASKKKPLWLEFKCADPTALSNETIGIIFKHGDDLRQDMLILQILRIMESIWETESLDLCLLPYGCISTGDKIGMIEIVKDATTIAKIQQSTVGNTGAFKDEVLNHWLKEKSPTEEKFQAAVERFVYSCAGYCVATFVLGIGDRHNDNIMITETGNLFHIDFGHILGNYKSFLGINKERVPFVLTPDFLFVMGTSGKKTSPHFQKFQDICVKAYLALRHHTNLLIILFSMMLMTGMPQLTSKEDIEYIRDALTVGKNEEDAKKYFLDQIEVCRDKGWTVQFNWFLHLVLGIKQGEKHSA

- IC50 [3]: 10.7 to 17.3 µM
- in vivo metabolites identified [6]: MV-187 (6a) and PD0316684 and MV4–6
SMILES: O=C(NOCCOCCOCCOCCNc1nc(N2CCOCC2)nc(-n2c(C(F)F)nc3ccccc32)n1)c1ccc(F)c(F)c1Nc1ccc(I)cc1F [Compound 6r, N-(2-(2-(2-(2-((4-(2-(difluoromethyl)-1H-benzo[d]imidazol-1-yl)-6-morpholino-1,3,5-triazin-2-yl)amino)ethoxy)ethoxy)ethoxy)ethoxy)-3,4-difluoro-2-((2-fluoro-4-iodophenyl)amino)benzamide]
- inhibition at 10 µM [4]: 66 to 85%
- inhibition at 10 µM [5]: 22 to 29%
- spleen volume by MRI compared with vehicle (JAK2V617F MF mouse model): significantly reduced
- phosphorylated ERK1/2 and AKT levels in spleen [7]: significantly reduced

- IC50 [3]: 7 to 9.9 µM
SMILES: O=C(NOCCOCCOCCOCCN(CCO)c1nc(N2CCOCC2)nc(-n2c(C(F)F)nc3ccccc32)n1)c1ccc(F)c(F)c1Nc1ccc(I)cc1F [Compound 6s, N-((3-(4-(2-(difluoromethyl)-1H-benzo[d]imidazol-1-yl)-6-morpholino-1,3,5-triazin-2-yl)-1-hydroxy-6,9,12-trioxa-3-azatetradecan-14-yl)oxy)-3,4-difluoro-2-((2-fluoro-4-iodophenyl)amino)benzamide]
- inhibition at 10 µM [4]: 87 to 96%
- inhibition at 10 µM [5]: 55 to 71%
- in vivo metabolites identified [6]: MV5–46 (6o), which is then further metabolized to MV5–32 (6b) and MV4–187 (6a)
- spleen volume by MRI compared with vehicle (JAK2V617F MF mouse model): significantly reduced
- phosphorylated ERK1/2 and AKT levels in spleen [7]: significantly reduced

Continued, molecule first:

SMILES: FC(F)c1nc2ccccc2n1-c1nc(N2CCNCC2)nc(N2CCOCC2)n1 [Compound 2a]
- fold reduction in PI3Kα and PI3Kδ inhibition [1]: 36 fold
- fold reduction in PI3Kβ and PI3Kγ inhibition [1]: > 70 fold

SMILES: OCCNc1nc(N2CCOCC2)nc(-n2c(C(F)F)nc3ccccc32)n1 [Compound 6a, 2-((4-(2-(difluoromethyl)-1H-benzo[d]imidazol-1-yl)-6-morpholino-1,3,5-triazin-2-yl)amino)ethan-1-ol]
- fold decrease in PI3Kβ inhibition (PI3Kβ): 5 fold
- fold lowered potency towards PI3Kγ (PI3Kγ): 2.5 fold
- fold decrease in PI3Kδ inhibition (PI3Kδ): 2.5 fold

SMILES: OCCN(CCO)c1nc(N2CCOCC2)nc(-n2c(C(F)F)nc3ccccc32)n1 [Compound 6b, 2,2’-((4-(2-(difluoromethyl)-1H-benzo[d]imidazol-1-yl)-6-morpholino-1,3,5-triazin-2-yl)azanediyl)bis(ethan-1-ol)]
- fold decrease in PI3Kβ inhibition (PI3Kβ): 5 fold
- fold decrease in PI3Kδ inhibition (PI3Kδ): 2.5 fold

SMILES: COCCNc1nc(N2CCOCC2)nc(-n2c(C(F)F)nc3ccccc32)n1 [Compound 6c, 4-(2-(difluoromethyl)-1H-benzo[d]imidazol-1-yl)-N-(2-methoxyethyl)-6-morpholino-1,3,5-triazin-2-amine]
- fold decrease in PI3Kβ inhibition (PI3Kβ): 14 fold

SMILES: COCCN(CCO)c1nc(N2CCOCC2)nc(-n2c(C(F)F)nc3ccccc32)n1 [Compound 6d, 2-((4-(2-(difluoromethyl)-1H-benzo[d]imidazol-1-yl)-6-morpholino-1,3,5-triazin-2-yl)(2-methoxyethyl)amino)ethan-1-ol]
- fold lower potency towards PI3Kβ and PI3Kγ [2]: 2 fold
